Laboratory results taken from ChEMBL document CHEMBL1134598, “Synthesis, ionotropic glutamate receptor binding affinity, and structure-activity relationships of a new set of 4,5-dihydro-8-heteroaryl-4-oxo-1,2,4-triazolo[1,5-a]quinoxaline-2-carboxylates analogues of TQX-173” (J Med Chem, 2001).
pIC50, pKi: −log10 of the molar value.

Legend:
[1] = biological target: T1, Glutamate NMDA receptor (Rattus norvegicus) (UniProt P35439+Q00959+Q00960+Q00961+Q62645+Q8VHN2+Q9R1M7); assay: Inhibition of [3H]- glycine binding to NMDA receptor of rat membrane; set-up: concentration or dose not given beside the values; details: concentration not given here
In short: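 Rat cortical synaptic membranes, [3H]glycine at 10 nM (KD 75 nM under these conditions). Compounds from 1 mM stock in 50% DMSO, diluted in buffer; four to six concentrations in triplicate, three or four displacement curves. IC50 converted to Ki by Cheng-Prusoff.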

[2] = biological target: Glutamate receptor ionotropic, kainate; assay: Inhibition of [3H]KA binding to kainate receptor of rat brain membranes; format: cell membranes, Membrane
[3] = biological target: Glutamate receptor ionotropic, AMPA (Rattus norvegicus, UniProt P19490+P19491+P19492+P19493); assay: Binding affinity at ionotropic glutamate receptor AMPA in rat cortical membranes [3H]AMPA displacement.; format: cell membranes
[4] = biological target: Glutamate receptor ionotropic, kainate (Rattus norvegicus) (UniProt P22756+Q01812+P42260+P42264+Q63273); assay: Inhibition of [3H]KA binding to kainate receptor in rat brain membranes; format: cell membranes; set-up: concentration or dose not given beside the values; details: concentration not given here
In short: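 Rat membranes resuspended at 0.5 mg protein/mL in 0.05 M Tris-citrate pH 7.4, preincubated 37 °C for 30 min, washed three times in ice-cold buffer. Incubated on ice for 60 min with 5 nM [3H]kainate and test compound. Nonspecific binding defined with 1 mM glutamate. Bound ligand recovered by GF/C filtration. Single-point inhibition measured at 100 µM.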

[5] = biological target: Glutamate receptor ionotropic, kainate; assay: Inhibition of specific binding of [3H]KA at kainate receptor in rat brain membranes; format: cell membranes
In short: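 Membranes preincubated at 37 °C for 30 min in 0.05 M Tris-citrate pH 7.4, then washed; 0.2-0.3 mg protein with 5 nM [3H]kainate on ice for 60 min. Nonspecific binding defined with 1 mM glutamate; bound ligand separated by glass-fibre filtration.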

[6] = biological target: T1, Glutamate NMDA receptor (Rattus norvegicus); assay: Percent inhibition of stimulated [3H](+)-MK-801 binding against N-methyl-D-aspartate glutamate receptor; format: protein-complex assay; details: concentration not given here
In short: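 Rat cortical membranes washed in 5 mM Tris-HCl pH 7.4 containing 0.08% Triton X-100, then put through further resuspension/centrifugation cycles. Incubation for 120 min at room temperature with 2.5 nM [3H]-(+)-MK-801, 10 µM glutamate and 0.1 µM glycine. Percent inhibition of specific binding at 100 µM; three or four determinations in triplicate.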

[7] = biological target: Glutamate receptor ionotropic, AMPA (Mus musculus, UniProt P23818+P23819+Q9Z2W8+Q9Z2W9); assay: Antagonism at ionotropic glutamate receptor AMPA in mouse cortical wedge preparation; format: functional
In short: (§1)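 Mouse cortical wedges perfused with Mg2+-free medium; AMPA (5 µM) applied for 2 min every 15 min until control peaks stabilised, then continuous superfusion with antagonist while agonist applications continued. IC50 from depolarization peaks with agonist plus antagonist compared with control peaks; four separate determinations.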

[8] = Inhibition of specific binding of [3H]KA against iGluRs
[9] = Antagonism at NMDA receptor in mouse cortical wedge preparation expressed as concentration that inhibits by 50% depolarizations induced by 5 uM NMDA
Glutamate NMDA receptor [10] = assay: Ability to displace [3H]glycine from NMDA receptor in rat cortical membranes; format: cell membranes
In short: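 Rat cortical synaptic membranes; [3H]glycine at 10 nM (KD 75 nM under these conditions). Test compound from 1 mM stock in 50% DMSO, diluted in buffer; four to six concentrations in triplicate, three or four displacement curves. IC50 by curve fitting, converted to Ki by Cheng-Prusoff.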

Glutamate NMDA receptor [11] = assay: Ability to displace [3H]glycine from NMDA receptor in rat corticaln membranes; format: cell membranes
Glutamate NMDA receptor [12] = assay: Inhibition of [3H]-(+)-MK-801 binding to NMDA receptor ion-channel complex of rat cortical memembranes; format: protein-complex assay
In short: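 Rat cortical membranes washed in 5 mM Tris-HCl pH 7.4 with 0.08% Triton X-100, 0.2-0.3 mg protein/tube. Incubated with 2.5 nM [3H]-(+)-MK-801, 10 µM glutamate and 0.1 µM glycine at room temperature for 120 min. IC50 or % inhibition at 100 µM; three or four determinations in triplicate.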

[13] = Antagonism at NMDA receptor in mouse cortical wedge preparation expressed as concentration that inhibits by 50% depolarizations induced by 5 uM AMPA; format: functional; details: in the assay text read “5 uM NMDA” for “5 uM AMPA”
In short: as §1, with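 “cortical wedges, gray matter” for “cortical wedges”, “Mg2+-free medium. Agonists (5 µM” for “Mg2+-free medium;”, “AMPA or 5 µM NMDA)” for “AMPA (5 µM)”, “compared to” for “compared with”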

Row | Compound | inhibition [1] [%] | pIC50 [2] | pKi [3] | inhibition [4] [%] | further results
1 | CCOC(=O)c1nc2c(O)nc3cc(Cl)c(-n4cnnc4)cc3n2n1 | 15 |  |  |  | 
2 | CCOC(=O)c1nc2c(O)nc3cc(Cl)c(-n4cccn4)cc3n2n1 |  |  |  | 20 | pKi [5]: 5.15
3 | CCOC(=O)c1nc2c(O)nc3cc(Cl)c(-n4cncn4)cc3n2n1 | 28 |  | 4.76 | 29 | 
4 | CCOC(=O)c1nc2c(O)nc3cc(Cl)c(-n4ccc(C=O)c4)cc3n2n1 |  | 4.06 | 5.72 |  | pKi (Glutamate NMDA receptor [10]): 4.72
5 | O=C(O)c1nc2c(=O)[nH]c3cc(Cl)c(-n4cccn4)cc3n2n1 |  | 4.70 | 5.37 |  | pIC50 [7]: 5.52; pKi (Glutamate NMDA receptor [11]): 5.28; pIC50 (Glutamate NMDA receptor [12]): 4.77; pIC50 [9]: 3.82
6 | CCOC(=O)c1nc2c(O)nc3cc(Cl)c(-n4ccnc4)cc3n2n1 | 39 |  |  |  | 
7 | CCOC(=O)c1nc2c(=O)[nH]c3cc(Cl)c(N)cc3n2n1 |  | 4.08 | 4.69 |  | pKi (Glutamate NMDA receptor [11]): 5.32
8 | NS(=O)(=O)c1cccc2c1c([N+](=O)[O-])cc1nc(O)c(O)nc12 [NBQX] | 3 |  |  |  | pIC50 (Glutamate NMDA receptor [12]): 6.70
9 | O=C(O)c1nc2c(O)nc3cc(Cl)c([N+](=O)[O-])cc3n2n1 |  |  |  |  | pKi [5]: 5.66; pIC50 (Glutamate NMDA receptor [12]): 4.75
10 | O=C(O)c1cc(O)c2c(Cl)cc(Cl)cc2n1 |  |  |  |  | pKi (Glutamate NMDA receptor [11]): 7.05; IC50 [13]: 4.7 µM
11 | O=C(O)c1nc2c(O)nc3cc(Cl)c(-n4cnnc4)cc3n2n1 [TQX-173] |  |  |  |  | pIC50 [7]: 5.64; pKi (Glutamate NMDA receptor [11]): 4.47; pIC50 [13]: 4.34; pIC50 (Glutamate NMDA receptor [12]): 4.17
12 | CCOC(=O)c1nc2c(O)nc3cc(-n4cnnc4)ccc3n2n1 | 8 |  | 5.00 | 35 | 
13 | CCOC(=O)c1nc2c(O)nc3cc(Cl)c([N+](=O)[O-])cc3n2n1 | 10.2 |  | 4.33 | 35 | 
14 | O=Cc1ccn(-c2cc3c(cc2Cl)nc(O)c2nc(C(=O)O)nn23)c1 |  | 5.05 | 6.28 |  | pIC50 [7]: 5.92; pKi (Glutamate NMDA receptor [10]): 4.55; pIC50 [13]: 4.64; pIC50 (Glutamate NMDA receptor [12]): 4.37
15 | CCOC(=O)c1nc2c(O)nc3ccc(-n4cnnc4)cc3n2n1 | 0 |  |  | 20 | 
16 | CCOC(=O)c1nc2c(O)nc3cc(Cl)c(-n4cccc4)cc3n2n1 |  |  | 4.74 | 7 | pKi [5]: 4.64

Second part, led by results:

Row | inhibition [1] [%] | pIC50 [2] | pKi [3] | inhibition [4] [%] | Compound | further results
17 | 35 | 4.09 | 4.36 |  | Nc1ccc2nc(O)c3nc(C(=O)O)nn3c2c1 | 
18 | 35 |  |  |  | CCOC(=O)c1nc2c(O)nc3ccc([N+](=O)[O-])cc3n2n1 | 
19 | 0 | 4.05 | 4.76 |  | O=C(O)c1nc2c(O)nc3ccc(-n4cnnc4)cc3n2n1 | inhibition [6]: 20%
20 | 35 |  | 5.43 |  | O=C(O)c1nc2c(O)nc3cc(Cl)c(-n4cncn4)cc3n2n1 | pIC50 [7]: 4.92; inhibition [6]: 30%; pIC50 [8]: 4.32; pIC50 [9]: 3.46
21 |  | 4.65 | 5.31 |  | Nc1cc2c(cc1Cl)nc(O)c1nc(C(=O)O)nn12 | pKi (Glutamate NMDA receptor [11]): 5.44; pIC50 (Glutamate NMDA receptor [12]): 5.25
22 | 0 |  | 5.37 | 44 | O=C(O)c1nc2c(O)nc3cc(-n4cnnc4)ccc3n2n1 | 
23 |  | 4.44 | 6.07 |  | O=C(O)c1nc2c(O)nc3cc(Cl)c(-n4cccc4)cc3n2n1 | pIC50 [7]: 5.52; pKi (Glutamate NMDA receptor [10]): 6.07; pIC50 (Glutamate NMDA receptor [12]): 4.93; pIC50 [9]: 4.28
24 |  |  |  | 16 | O=C(O)c1nc2c(O)nc3ccc([N+](=O)[O-])cc3n2n1 | pKi (Glutamate NMDA receptor [11]): 4.10
25 | 45 |  |  |  | O=C(O)c1nc2c(O)nc3cc(Cl)c(-n4ccnc4)cc3n2n1 | inhibition [6]: 45%
26 | 16 |  |  |  | CCOC(=O)c1nc2c(O)nc3ccc(N)cc3n2n1 | 
